Consider twelve molecules from paper PMC3329623 (The Biochemical journal, 2009).

The target of assay [1] is zfα5(huW1-4)β1-1 blade swap integrin (human | zebrafish) (UniProt P08648). Put plainly: ELISA. (In general: ELISA stands for enzyme-linked immunosorbent assay.)
For assay [2], the target named is zfα5β1-1(L206A) (zebrafish). Put plainly: ELISA.
The target of assay [3] is zfα5β1-1(D225A) (zebrafish). Put plainly: ELISA.
In assay [4] the target is zfα5(SWAA)β1-1 loop swap integrin (D3-A3 loop RGRK to SWAA) (zebrafish). Put plainly: ELISA.
In assay [5] the target is zfα5(EPEK)β1-1 loop swap integrin (B2-C2 loop KEDTPH to EKEPL) (zebrafish). Description: ELISA.
Assay [6] addresses zfα5(ASSIY)β1-1 loop swap integrin (D4-A4 loop RKEIRF to ASSIY) (zebrafish). Put plainly: ELISA.
Assay [7] concerns the target zfα5β1-1(Y204A) (zebrafish). Put plainly: ELISA.
In assay [8] the target is zebrafish α5β1-1-Fc recombinant soluble integrin (zebrafish). Description: ELISA.
Assay [9] has as its target triple loop swap zfα5β1-1 integrin (KEDTPH to EKEPL, RGRK to SWAA and RKEIRF to ASSIY) (zebrafish). Description: ELISA.
For assay [10], the system named is zfα5β1-1, zfα5β1-2 and zfα5huβ1. Put plainly: inhibition of 70K binding to zebrafish α5 integrins. The settings on record: specificity control / antagonist test; 1 mM Mn2+. In short, it runs like this:
(§1)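 Receptors were Fc-fused α5β1 headpiece integrins expressed transiently in CHO-L761h cells and captured from supernatant on goat anti-human Fc. Binding of the biotinylated fibronectin fragment (2–3 nM) was run with 1 mM Mn2+ at room temperature. Peptide inhibitor was tested at 0.1–100 μg/ml and small-molecule inhibitor at 0.1–300 nM, both serially diluted. BSA-well background was subtracted; four replicate wells; at least three experiments.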

Assay [11] has as its system huα5β1-1, huα5β1-2 and huα5huβ1. Description: inhibition of 50K binding to human α5 integrins. On the set-up: species or system human α5 / zebrafish or human β1. The settings on record: 1 mM Mn2+. In short, it runs like this:
as §1

In another assay the test system is α5β1. The conditions noted are these: cited from earlier work; for affinity for α5β1: phage display peptides.
The test system of assay [12] is huα5β1-1. Description: inhibition of 50K binding to huα5β1-1. Details: species or system human α5 / zebrafish β1-1. The conditions noted are these: control experiments.
A further assay deals with Triple swap (Danio rerio, UniProt A0ACM8Q6M2+Q3YAA1, K151E/E152K/D153E/DEL154/H156L/R184S/G185W/R186A/K187A/R250A/K251S/E252S/DEL254/F255Y/S520N). Description: Solid-phase inhibition of biotinylated 70K zebrafish fibronectin-1 fragment. Format: biochemical. The conditions noted are these: read-out: Apparent KI values (nM), JSM6427, 70K; SD, n = 3. The gist of the method:
(§2)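 Fc-fused soluble integrin (full α5 ectodomain plus β1 headpiece: PSI, hybrid, βI) from CHO-L761h supernatants 6 days after transient co-transfection, captured on anti-human Fc. Biotinylated fibronectin fragment (E. coli-made human 3Fn6-10 or FLAG-purified zebrafish 70K from 293-EBNA cells) at 2–3 nM, 1 mM Mn2+, room temperature. Inhibitor 0.1–300 nM, serially diluted. Four replicate wells, BSA background subtracted. Curves fitted by simulated annealing. KI = IC50/(1+[ligand]/KD).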

Assay [13] concerns the target huα5β1-1 (UniProt P08648+Q3YAA1). Description: Solid-phase inhibition of biotinylated 50K human fibronectin fragment. Format: biochemical. The settings on record: read-out: Apparent KI values (nM), JSM6427, 50K; SD, n = 3. In short, it runs like this: as §2
The target of a further assay is zfα5(SGAA)β1-1 (Danio rerio, UniProt A0ACM8Q6M2+Q3YAA1, R184S/R186A/K187A/S520N). Format: biochemical. The conditions noted are these: read-out: apparent KI values for JSM6427 (Figure 6 legend); SD, n = 3. The gist of the method:
as §2

Assay [14] deals with T1, zfα5(SWAA)β1-1 (Danio rerio, UniProt A0ACM8Q6M2+Q3YAA1, R184S/G185W/R186A/K187A/S520N). Put plainly: Solid-phase inhibition of biotinylated 70K zebrafish fibronectin-1 fragment. The settings on record: read-out: Apparent KI values (nM), JSM6427, 70K; SD, n = 3. Format: biochemical. In short, it runs like this: as §2
Assay [15] concerns the target T1, zfα5(SWAA)β1-1. Format: biochemical. The settings on record: read-out: apparent KI values for JSM6427 (Figure 6 legend); SD, n = 3. In short, it runs like this:
as §2

Assay [16] concerns human α5 with Ile-210 (equivalent of Leu-206) mutated to alanine. The conditions noted are these: cited from earlier work.
Assay [17] relates to human α5 with Tyr-208 (equivalent of Tyr-204) mutated to alanine. The conditions noted are these: cited from earlier work.
The target in assay [18] is human α5 / zebrafish β1-1-Fc recombinant soluble integrin (human | zebrafish, UniProt P08648;Q3YAA1). Description: ELISA.
Assay [19] addresses zfα5(SWAA)β1-1 loop swap integrin (D3-A3 loop RGRK to SWAA) (zebrafish). Put plainly: ELISA. This is another data set of the same source.
The target of assay [20] is zfα5(huW1-4)β1-1 blade swap integrin (human | zebrafish) (UniProt P08648). Description: ELISA. This is another data set of the same source.
The target in assay [21] is triple loop swap zfα5β1-1 integrin (KEDTPH to EKEPL, RGRK to SWAA and RKEIRF to ASSIY) (zebrafish). Put plainly: ELISA. This is another data set of the same source.

Like-named read-outs stand apart in the source and are kept apart here. Bridge positions count the residues as written; N and C are the ends. Ends that are not written are not given here.

With “50 kDa cell binding domain of human fibronectin (3Fn6-10) (domain or fragment)”, in [1], the Kd (as a rule, the concentration at which binding is half-saturated) stood at 0.0013 µM.

As to “70 kDa cell binding fragment of zebrafish fibronectin-1 (3Fn6-10 including the EIIIB domain) (domain or fragment)”, the Kd is 0.106 µM in [2]; 0.042 µM in assay [3]; 0.0017 µM in [4]; 0.0046 µM in [5]; 0.0083 µM in assay [6]; 0.079 µM in assay [7]. The Kd in assay [1] worked out at 0.014 µM; in assay [9], 0.0058 µM. Besides, the fold higher affinity than for zfα5β1-2 in assay [8] was determined as 3 fold.

With `O=C(O)CN(CCN(CC(=O)O)CC(=O)O)CC(=O)O` [EDTA], the “inhibition of 70K binding to zebrafish α5 integrins” value in assay [10] is given as “could be inhibited”. The “inhibition of 50K binding to human α5 integrins” value in assay [11] is given as “fully inhibited”.

Regarding “CRGDGFC (disulfide 1-7 (inferred)) [CRGDGFC]”, the “affinity for α5β1” value in the assay with α5β1 is “high affinity”.

In the case of “CRGDGWC (disulfide 1-7 (inferred)) [CRGDGWC]”, the “affinity for α5β1” value with α5β1 is “high affinity”.

Turning to “GACRRETADACGA (disulfide 3-11 (inferred))”, in the assay on huα5β1-1 [12], the “inhibition of 50K binding to huα5β1-1” value was “ineffective”.

As to “GCRGDSPCG (disulfide 2-8 (inferred)) [cyclic RGD peptide]”, the “inhibition of 70K binding to zebrafish α5 integrins” value in assay [10] was “could be inhibited”. In addition, in assay [11], the “inhibition of 50K binding to human α5 integrins” value is “fully inhibited”.

For JSM6427, the Ki on Triple swap worked out at 1.21 ± 0.04 nM; on huα5β1-1 [13] it was 0.65 ± 0.15 nM; on zfα5(SGAA)β1-1 it was 0.025 µM; at zfα5(SWAA)β1-1 [14] it was 7.2 ± 2.4 nM; at zfα5(SWAA)β1-1 [15], 0.0042 µM.

With RGDGW, the “specificity/selectivity for human α5β1” value in the assay with α5β1 (Trp-157 in the D3-A3 loop involved) is “human α5β1-specific and α5β1-selective”.

As to fibronectin, the “reduction of affinity of fibronectin binding, human α5 Ile mutated to alanine” value in [16] is on record as 200 fold. In assay [17], the “reduction of affinity of fibronectin binding, human α5 Tyr mutated to alanine” value is recorded as 5 fold.

B1: cyclic peptide GACRRETAWACGA (peptide)
peptide: GACRRETAWACGA
modifications: disulfide 3-11 (inferred)
Regarding B1, the Ki in assay [18] is 0.047 µM.

B2: cyclic peptide … (peptide)
peptide: GACRRETAWACGA
modifications: disulfide 3-11 (inferred)
For the molecule B2, the Ki worked out at 0.126 µM in [19], 0.031 µM in [20] and 0.076 µM in assay [21].
